Test results: ChEMBL document CHEMBL3232994, “Searching for new derivatives of neocryptolepine: synthesis, antiproliferative, antimicrobial and antifungal activities” (Eur J Med Chem, 2014)
In brackets after ≈: the same amount, converted by molar mass. Activity calls are given as the source filed them. No cut-off for these calls is given here.

Columns and labels:
Candida albicans [1] = test: Antifungal activity against Candida albicans ATCC 90028 assessed as growth inhibition after 18 hrs by two-fold serial dilution method; assay type: functional; details: ATCC 90028, 18 h
In short: (§1)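 MIC by twofold serial dilution on RPMI agar per CLSI. Final inoculum 10⁴ CFU/mL. Plates read after 18 h at 35 °C.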

Staphylococcus aureus [2] = test: Antibacterial activity against Staphylococcus aureus NCTC 4163 assessed as growth inhibition after 18 hrs by two-fold serial dilution method; assay type: functional; details: NCTC 4163, 18 h
In short: (§2)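 Twofold serial agar dilution on Mueller–Hinton II agar per CLSI. Final inoculum 10⁴ CFU/mL, except Enterococcus hirae ATCC 10541 at 10⁵ CFU/mL. MIC read after 18 h at 35 °C.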

Micrococcus luteus [3] = test: Antibacterial activity against Micrococcus luteus ATCC 9341 assessed as growth inhibition after 18 hrs by two-fold serial dilution method; details: ATCC 9341, 18 h
Candida parapsilosis = test: Antifungal activity against Candida parapsilosis ATCC 22019 assessed as growth inhibition after 18 hrs by two-fold serial dilution method; assay type: functional; details: Lodderomyces parapsilosis, ATCC 22019, 18 h
Candida albicans [4] = test: Antifungal activity against Candida albicans ATCC 10231 assessed as growth inhibition after 18 hrs by two-fold serial dilution method; assay type: functional; details: ATCC 10231, 18 h; in short: as §1
Enterococcus hirae = test: Antibacterial activity against Enterococcus hirae ATCC 10541 assessed as growth inhibition after 18 hrs by two-fold serial dilution method; assay type: functional; details: ATCC 10541, 18 h; in short: as §2
Bacillus spizizenii = test: Antibacterial activity against Bacillus subtilis ATCC 6633 assessed as growth inhibition after 18 hrs by two-fold serial dilution method; assay type: functional; details: ATCC 6633, 18 h; in short: as §2
Candida albicans [5] = test: Antifungal activity against Candida albicans SN250 assessed as growth inhibition after 18 hrs by two-fold serial dilution method; assay type: functional; details: SN250, 18 h
Staphylococcus aureus [6] = test: Antibacterial activity against Staphylococcus aureus ATCC 25923 assessed as growth inhibition after 18 hrs by two-fold serial dilution method; assay type: functional; details: ATCC 25923, 18 h; in short: as §2
[7] = system: Staphylococcus epidermidis; test: Antibacterial activity against Staphylococcus epidermidis ATCC 12228 assessed as growth inhibition after 18 hrs by two-fold serial dilution method; assay type: functional; details: ATCC 12228, 18 h; in short: as §2
Bacillus cereus = test: Antibacterial activity against Bacillus cereus ATCC 11778 assessed as growth inhibition after 18 hrs by two-fold serial dilution method; assay type: functional; details: ATCC 11778, 18 h; in short: as §2
Staphylococcus aureus [8] = test: Antibacterial activity against Staphylococcus aureus ATCC 29213 assessed as growth inhibition after 18 hrs by two-fold serial dilution method; assay type: functional; details: ATCC 29213, 18 h; in short: as §2
Staphylococcus aureus [9] = test: Antibacterial activity against Staphylococcus aureus ATCC 6538 assessed as growth inhibition after 18 hrs by two-fold serial dilution method; assay type: functional; details: ATCC 6538, 18 h; in short: as §2
Micrococcus luteus [10] = test: Antibacterial activity against Micrococcus luteus ATCC 10240 assessed as growth inhibition after 18 hrs by two-fold serial dilution method; assay type: functional; details: ATCC 10240, 18 h; in short: as §2
BALB/3T3 = test: Cytotoxicity against mouse BALB/3T3 cells assessed as growth inhibition after 72 hrs by SRB assay; assay type: cell-based; details: BALB/3T3, 72 h
In short: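 Mouse fibroblasts were kept in Dulbecco medium with 10% FBS, L-glutamine and pyruvate, and seeded at 10⁴/well 24 h before dosing. Agents were given at four tenfold final levels for 72 h. Cells were TCA-fixed (50%, 4 °C, 1 h) and stained with 0.4% SRB in 1% acetic acid. Triplicate wells, 3–5 repeats. IC50 versus untreated cells.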

KB = test: Cytotoxicity against human KB cells assessed as growth inhibition after 72 hrs by SRB assay; assay type: functional, cell-based
In short: (§3)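 Cells were seeded at 10⁴/well in RPMI 1640/Opti-MEM (1:1) with 5% FBS, plus 0.01 mg/mL insulin for MCF-7, 24 h before dosing. Agents in water/medium were given at four tenfold final levels for 72 h. Cells were fixed with cold 50% TCA (1 h, 4 °C), stained with 0.4% SRB, cell-free blank. Triplicate wells, 3–5 repeats. IC50 relative to untreated control.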

A549 = test: Cytotoxicity against human A549 cells assessed as growth inhibition after 72 hrs by SRB assay; assay type: functional, cell-based; details: A549, 72 h; in short: as §3
MCF7 = test: Cytotoxicity against human MCF7 cells assessed as growth inhibition after 72 hrs by SRB assay; assay type: functional, cell-based; details: MCF7, 72 h; in short: as §3
LoVo = test: Cytotoxicity against human LoVo cells assessed as growth inhibition after 72 hrs by SRB assay; assay type: functional, cell-based; in short: as §3
Candida albicans [11] = test: Antifungal activity against Candida albicans SN250 assessed as inhibition of biofilm formation < MIC after 24 hrs by XTT reduction assay; assay type: functional, organism-based
Candida albicans [12] = test: Antifungal activity against Candida albicans SN250 assessed as […] at 2.4 to 625 ug/mL after 24 hrs by XTT reduction assay; assay type: functional, organism-based

SMILES	MIC (Candida albicans [1])	MIC (Staphylococcus aureus [2])	MIC (Micrococcus luteus [3])	MIC (Candida parapsilosis)	MIC (Candida albicans [4])	MIC (Enterococcus hirae)	MIC (Bacillus spizizenii)	MIC (Candida albicans [5])	MIC (Staphylococcus aureus [6])	MIC [7]	MIC (Bacillus cereus)	MIC (Staphylococcus aureus [8])	MIC (Staphylococcus aureus [9])	MIC (Micrococcus luteus [10])	IC50 (BALB/3T3)	IC50 (KB)	inhibition (Candida albicans [11])	inhibition (Candida albicans [12])	further results
Cc1c2c3cc(NC(=O)[C@@H](N)Cc4cnc[nH]4)ccc3nc-2n(C)c2ccccc12.Cl	> 200 µg/mL	> 200 µg/mL	> 200 µg/mL	> 200 µg/mL	> 200 µg/mL	> 200 µg/mL	> 200 µg/mL	125 µg/mL	> 200 µg/mL	> 200 µg/mL	> 200 µg/mL	> 200 µg/mL	> 200 µg/mL	> 200 µg/mL	–	–	–	–	–
Cc1c2c3ccccc3nc-2n(C)c2ccc(NC(=O)CN)cc12.Cl	100 µg/mL	12.5 µg/mL	6.25 µg/mL	100 µg/mL	100 µg/mL	100 µg/mL	12.5 µg/mL	15.6 µg/mL	12.5 µg/mL	12.5 µg/mL	50 µg/mL	12.5 µg/mL	12.5 µg/mL	12.5 µg/mL	420 nM	420 nM	Active	–	IC50 (A549): 80 nM; IC50 (MCF7): 460 nM; IC50 (LoVo): 60 nM
Cc1c2c3ccccc3nc-2n(C)c2ccc(NC(=O)[C@@H](N)Cc3cnc[nH]3)cc12.Cl	> 200 µg/mL	> 200 µg/mL	> 200 µg/mL	> 200 µg/mL	> 200 µg/mL	> 200 µg/mL	> 200 µg/mL	250 µg/mL	> 200 µg/mL	> 200 µg/mL	> 200 µg/mL	> 200 µg/mL	> 200 µg/mL	> 200 µg/mL	–	3880 nM	–	inactive	–
O=C(O)c1cn(C2CC2)c2cc(N3CCNCC3)c(F)cc2c1=O [CIPROFLOXACIN]	–	0.25 µg/mL (≈ 0.754 µM)	2 µg/mL (≈ 6.04 µM)	–	–	4 µg/mL (≈ 12.1 µM)	< 0.125 µg/mL	–	0.5 µg/mL (≈ 1.51 µM)	0.25 µg/mL (≈ 0.754 µM)	1 µg/mL (≈ 3.02 µM)	0.5 µg/mL (≈ 1.51 µM)	0.25 µg/mL (≈ 0.754 µM)	1 µg/mL (≈ 3.02 µM)	–	–	–	–	–
Cc1c2c3ccccc3nc-2n(C)c2ccccc12	12.5 µg/mL (≈ 50.7 µM)	100 µg/mL (≈ 406 µM)	50 µg/mL (≈ 203 µM)	12.5 µg/mL (≈ 50.7 µM)	12.5 µg/mL (≈ 50.7 µM)	200 µg/mL (≈ 812 µM)	50 µg/mL (≈ 203 µM)	12.5 µg/mL (≈ 50.7 µM)	200 µg/mL (≈ 812 µM)	100 µg/mL (≈ 406 µM)	100 µg/mL (≈ 406 µM)	100 µg/mL (≈ 406 µM)	100 µg/mL (≈ 406 µM)	50 µg/mL (≈ 203 µM)	5770 nM	–	Active	–	–
Cc1c2c3cc(NC(=O)CNC(=O)CN)ccc3nc-2n(C)c2ccccc12.Cl.Cl	200 µg/mL	> 200 µg/mL	200 µg/mL	200 µg/mL	200 µg/mL	> 200 µg/mL	100 µg/mL	200 µg/mL	> 200 µg/mL	> 200 µg/mL	> 200 µg/mL	> 200 µg/mL	> 200 µg/mL	200 µg/mL	–	–	–	inactive	–
Cc1c2c3ccccc3nc-2n(C)c2ccc(NC(=O)CNC(=O)CN)cc12.Cl	> 200 µg/mL	> 200 µg/mL	> 200 µg/mL	> 200 µg/mL	> 200 µg/mL	> 200 µg/mL	> 200 µg/mL	> 500 µg/mL	> 200 µg/mL	> 200 µg/mL	> 200 µg/mL	> 200 µg/mL	> 200 µg/mL	> 200 µg/mL	2110 nM	1540 nM	–	inactive	IC50 (A549): 1440 nM; IC50 (MCF7): 4110 nM; IC50 (LoVo): 1170 nM
Cc1c2c3cc(NC(=O)CN)ccc3nc-2n(C)c2ccccc12.Cl.Cl	50 µg/mL	50 µg/mL	6.25 µg/mL	25 µg/mL	25 µg/mL	100 µg/mL	12.5 µg/mL	15.6 µg/mL	50 µg/mL	25 µg/mL	50 µg/mL	100 µg/mL	50 µg/mL	6.25 µg/mL	–	–	Active	–	–
Cc1c2c3ccccc3nc-2n(C)c2ccc(NC(=O)[C@@H]3CCCN3)cc12.Cl	50 µg/mL	12.5 µg/mL	6.25 µg/mL	50 µg/mL	100 µg/mL	100 µg/mL	6.25 µg/mL	31.2 µg/mL	50 µg/mL	12.5 µg/mL	25 µg/mL	50 µg/mL	12.5 µg/mL	6.25 µg/mL	540 nM	470 nM	–	–	IC50 (A549): 120 nM; IC50 (MCF7): 620 nM; IC50 (LoVo): 70 nM
Cc1c2c3cc(NC(=O)[C@@H]4CCCN4)ccc3nc-2n(C)c2ccccc12.Cl.Cl	200 µg/mL	12.5 µg/mL	6.25 µg/mL	200 µg/mL	200 µg/mL	100 µg/mL	12.5 µg/mL	200 µg/mL	50 µg/mL	12.5 µg/mL	50 µg/mL	50 µg/mL	12.5 µg/mL	6.25 µg/mL	–	–	Active	–	–
OC(Cn1cncn1)(Cn1cncn1)c1ccc(F)cc1F [FLUCONAZOLE]	1 µg/mL (≈ 3.27 µM)	–	–	2 µg/mL (≈ 6.53 µM)	1 µg/mL (≈ 3.27 µM)	–	–	–	–	–	–	–	–	–	–	–	–	–	–
Cc1c2c3cc(NC(=O)CNC(=O)[C@@H]4CCCN4)ccc3nc-2n(C)c2ccccc12.Cl.Cl	200 µg/mL	> 200 µg/mL	50 µg/mL	200 µg/mL	200 µg/mL	> 200 µg/mL	100 µg/mL	200 µg/mL	> 200 µg/mL	100 µg/mL	> 200 µg/mL	100 µg/mL	> 200 µg/mL	50 µg/mL	–	–	–	inactive	–
